The values that follow come from ChEMBL document CHEMBL5653631, “A Potent and Selective ULK1 Inhibitor Suppresses Autophagy and Sensitizes Cancer Cells to Nutrient Stress” (iScience, 2018).

The structures appear in SMILES notation.

The target of assay [1] is Protein kinase C eta type (Homo sapiens) (UniProt P24723). Nature of the assay: Inhibition of human recombinant PKCH at 15 nM in presence of ATP by radiometric assay relative to control.
In assay [2] the target is T1, Serine/threonine-protein kinase BRSK1 (Homo sapiens) (UniProt Q8TDC3).
T1 sequence (whole entry): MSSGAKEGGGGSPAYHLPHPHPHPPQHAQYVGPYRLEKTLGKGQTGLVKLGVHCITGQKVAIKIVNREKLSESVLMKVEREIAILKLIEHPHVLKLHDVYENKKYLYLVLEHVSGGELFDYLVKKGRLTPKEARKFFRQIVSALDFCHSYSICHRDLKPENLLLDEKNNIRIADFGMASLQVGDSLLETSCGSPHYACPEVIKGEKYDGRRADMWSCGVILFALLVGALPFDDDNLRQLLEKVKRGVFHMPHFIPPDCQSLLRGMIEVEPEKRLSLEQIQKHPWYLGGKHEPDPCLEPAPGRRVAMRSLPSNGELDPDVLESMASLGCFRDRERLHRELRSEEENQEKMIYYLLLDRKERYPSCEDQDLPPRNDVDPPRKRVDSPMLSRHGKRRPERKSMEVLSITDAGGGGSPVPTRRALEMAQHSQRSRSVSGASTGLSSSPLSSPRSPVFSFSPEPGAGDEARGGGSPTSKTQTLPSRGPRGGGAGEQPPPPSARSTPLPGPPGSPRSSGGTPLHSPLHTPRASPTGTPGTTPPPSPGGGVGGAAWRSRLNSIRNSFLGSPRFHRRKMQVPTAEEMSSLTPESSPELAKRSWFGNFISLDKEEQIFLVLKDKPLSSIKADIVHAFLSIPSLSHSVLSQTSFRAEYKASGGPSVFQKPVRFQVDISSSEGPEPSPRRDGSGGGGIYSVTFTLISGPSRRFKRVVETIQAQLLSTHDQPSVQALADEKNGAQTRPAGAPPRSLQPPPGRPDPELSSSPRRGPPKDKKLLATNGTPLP
As to the kind of experiment: Inhibition of human recombinant BRSK1 at 15 nM related to control ULK1.

The target in assay [3] is Tyrosine-protein kinase ABL2 (Homo sapiens) (UniProt P42684). As to the kind of experiment: Inhibition of human recombinant ABL2 at 15 nM in presence of ATP by radiometric assay relative to control. The gist of the method:
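Panel of 327 recombinant human kinases in radiometric activity assays, each screened in duplicate at a single inhibitor concentration; percent activity remaining relative to vehicle control, percent inhibition taken as 100 minus activity remaining.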

Assay [4] has as its target Cyclin-dependent kinase 9 (Homo sapiens) (UniProt P50750). Nature of the assay: Inhibition of human recombinant CDK9 at 15 nM related to control ULK1.
For assay [5], the target named is Protein kinase C beta type (Homo sapiens) (UniProt P05771). As to the kind of experiment: Inhibition of human recombinant PKCb at 40 nM in presence of ATP by radiometric assay relative to control.
Assay [6] addresses T2, Serine/threonine-protein kinase PLK4 (Homo sapiens) (UniProt O00444).
T2 sequence (whole entry): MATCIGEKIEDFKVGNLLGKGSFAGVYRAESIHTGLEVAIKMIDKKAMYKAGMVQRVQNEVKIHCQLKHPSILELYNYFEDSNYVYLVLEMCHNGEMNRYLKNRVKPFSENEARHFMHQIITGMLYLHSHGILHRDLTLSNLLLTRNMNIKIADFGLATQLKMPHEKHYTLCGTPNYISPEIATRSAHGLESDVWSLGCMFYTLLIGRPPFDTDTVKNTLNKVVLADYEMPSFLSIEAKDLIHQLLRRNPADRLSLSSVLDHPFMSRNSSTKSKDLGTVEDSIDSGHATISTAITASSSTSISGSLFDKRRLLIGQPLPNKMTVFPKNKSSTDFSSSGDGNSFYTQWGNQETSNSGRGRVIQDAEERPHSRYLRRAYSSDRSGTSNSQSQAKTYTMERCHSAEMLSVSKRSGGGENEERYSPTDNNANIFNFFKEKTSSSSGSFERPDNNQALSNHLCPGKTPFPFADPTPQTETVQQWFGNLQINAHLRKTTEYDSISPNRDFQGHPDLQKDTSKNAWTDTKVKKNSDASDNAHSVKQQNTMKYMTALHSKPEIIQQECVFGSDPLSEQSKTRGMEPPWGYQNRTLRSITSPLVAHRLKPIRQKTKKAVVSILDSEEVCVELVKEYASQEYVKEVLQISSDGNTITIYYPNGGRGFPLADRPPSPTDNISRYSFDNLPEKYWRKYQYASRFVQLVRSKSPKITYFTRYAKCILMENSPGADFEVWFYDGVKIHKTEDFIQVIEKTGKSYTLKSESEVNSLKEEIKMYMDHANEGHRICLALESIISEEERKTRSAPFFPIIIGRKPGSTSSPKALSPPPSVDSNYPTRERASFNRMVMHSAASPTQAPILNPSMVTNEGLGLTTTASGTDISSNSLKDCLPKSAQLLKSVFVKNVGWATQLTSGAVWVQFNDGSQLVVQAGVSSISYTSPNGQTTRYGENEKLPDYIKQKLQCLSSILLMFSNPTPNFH
As to the kind of experiment: Inhibition of human recombinant PLK4 at 500 nM related to control ULK1.

For assay [7], the target named is T3, Serine/threonine-protein kinase BRSK2 (Homo sapiens) (UniProt Q8IWQ3).
T3 sequence (whole entry): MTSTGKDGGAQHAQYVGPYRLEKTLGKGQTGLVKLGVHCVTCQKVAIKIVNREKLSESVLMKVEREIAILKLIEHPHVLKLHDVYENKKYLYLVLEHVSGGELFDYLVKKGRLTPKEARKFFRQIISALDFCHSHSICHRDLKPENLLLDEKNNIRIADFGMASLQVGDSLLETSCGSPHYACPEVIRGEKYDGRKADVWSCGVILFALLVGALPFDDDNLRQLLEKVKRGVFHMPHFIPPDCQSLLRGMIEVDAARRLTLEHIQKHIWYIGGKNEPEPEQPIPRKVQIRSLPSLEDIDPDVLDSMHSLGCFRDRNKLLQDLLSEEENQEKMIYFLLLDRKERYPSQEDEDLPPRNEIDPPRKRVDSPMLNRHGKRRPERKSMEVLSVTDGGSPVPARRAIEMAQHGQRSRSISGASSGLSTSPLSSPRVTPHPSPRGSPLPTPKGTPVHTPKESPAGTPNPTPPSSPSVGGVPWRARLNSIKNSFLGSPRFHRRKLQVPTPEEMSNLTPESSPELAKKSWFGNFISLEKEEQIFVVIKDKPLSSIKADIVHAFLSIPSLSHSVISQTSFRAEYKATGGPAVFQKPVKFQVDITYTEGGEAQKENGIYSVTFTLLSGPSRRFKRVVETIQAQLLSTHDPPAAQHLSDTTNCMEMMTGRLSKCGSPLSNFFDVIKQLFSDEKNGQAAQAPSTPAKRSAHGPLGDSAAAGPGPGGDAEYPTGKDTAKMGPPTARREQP
As to the kind of experiment: Inhibition of human recombinant BRSK2 at 500 nM related to control ULK1.

Assay [8] concerns the target Serine/threonine-protein kinase MARK1 (Homo sapiens) (UniProt Q9P0L2). As to the kind of experiment: Inhibition of human recombinant MARK1 at 500 nM in presence of ATP by radiometric assay relative to control.

Cyclin-dependent kinase 9 (Homo sapiens), sequence (P50750 whole entry): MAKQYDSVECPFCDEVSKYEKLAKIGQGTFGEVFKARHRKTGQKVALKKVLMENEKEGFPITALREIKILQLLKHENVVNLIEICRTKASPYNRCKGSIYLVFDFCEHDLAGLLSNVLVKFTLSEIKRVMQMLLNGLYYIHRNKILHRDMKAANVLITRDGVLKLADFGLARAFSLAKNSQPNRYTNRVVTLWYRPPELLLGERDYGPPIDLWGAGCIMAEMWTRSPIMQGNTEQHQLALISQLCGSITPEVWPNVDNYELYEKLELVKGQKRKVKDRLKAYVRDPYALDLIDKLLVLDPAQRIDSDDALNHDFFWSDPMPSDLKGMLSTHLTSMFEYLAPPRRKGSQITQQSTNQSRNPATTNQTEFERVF
Serine/threonine-protein kinase MARK1 (Homo sapiens), sequence (Q9P0L2 whole entry, looked up): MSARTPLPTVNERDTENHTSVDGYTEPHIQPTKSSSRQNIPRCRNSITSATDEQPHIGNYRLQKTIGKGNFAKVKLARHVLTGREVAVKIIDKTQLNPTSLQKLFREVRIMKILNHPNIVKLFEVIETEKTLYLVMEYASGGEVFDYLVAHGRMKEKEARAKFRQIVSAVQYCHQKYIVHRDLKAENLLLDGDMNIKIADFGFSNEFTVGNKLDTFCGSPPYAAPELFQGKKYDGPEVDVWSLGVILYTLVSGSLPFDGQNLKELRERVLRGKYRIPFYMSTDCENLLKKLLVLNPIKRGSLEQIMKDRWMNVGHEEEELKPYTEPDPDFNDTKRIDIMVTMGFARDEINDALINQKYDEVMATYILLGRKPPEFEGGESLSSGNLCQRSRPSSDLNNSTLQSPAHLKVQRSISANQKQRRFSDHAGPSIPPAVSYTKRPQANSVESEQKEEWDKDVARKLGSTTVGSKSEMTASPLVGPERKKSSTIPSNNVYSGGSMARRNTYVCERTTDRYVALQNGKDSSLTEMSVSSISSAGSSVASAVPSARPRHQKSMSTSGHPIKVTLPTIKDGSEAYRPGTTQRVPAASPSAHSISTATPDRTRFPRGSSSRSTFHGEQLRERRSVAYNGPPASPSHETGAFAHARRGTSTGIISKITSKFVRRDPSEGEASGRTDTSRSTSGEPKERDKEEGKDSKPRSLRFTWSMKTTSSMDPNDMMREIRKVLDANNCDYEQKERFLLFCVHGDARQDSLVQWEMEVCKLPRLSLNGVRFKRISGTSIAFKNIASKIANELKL
Tyrosine-protein kinase ABL2 (Homo sapiens), sequence (P42684 whole entry): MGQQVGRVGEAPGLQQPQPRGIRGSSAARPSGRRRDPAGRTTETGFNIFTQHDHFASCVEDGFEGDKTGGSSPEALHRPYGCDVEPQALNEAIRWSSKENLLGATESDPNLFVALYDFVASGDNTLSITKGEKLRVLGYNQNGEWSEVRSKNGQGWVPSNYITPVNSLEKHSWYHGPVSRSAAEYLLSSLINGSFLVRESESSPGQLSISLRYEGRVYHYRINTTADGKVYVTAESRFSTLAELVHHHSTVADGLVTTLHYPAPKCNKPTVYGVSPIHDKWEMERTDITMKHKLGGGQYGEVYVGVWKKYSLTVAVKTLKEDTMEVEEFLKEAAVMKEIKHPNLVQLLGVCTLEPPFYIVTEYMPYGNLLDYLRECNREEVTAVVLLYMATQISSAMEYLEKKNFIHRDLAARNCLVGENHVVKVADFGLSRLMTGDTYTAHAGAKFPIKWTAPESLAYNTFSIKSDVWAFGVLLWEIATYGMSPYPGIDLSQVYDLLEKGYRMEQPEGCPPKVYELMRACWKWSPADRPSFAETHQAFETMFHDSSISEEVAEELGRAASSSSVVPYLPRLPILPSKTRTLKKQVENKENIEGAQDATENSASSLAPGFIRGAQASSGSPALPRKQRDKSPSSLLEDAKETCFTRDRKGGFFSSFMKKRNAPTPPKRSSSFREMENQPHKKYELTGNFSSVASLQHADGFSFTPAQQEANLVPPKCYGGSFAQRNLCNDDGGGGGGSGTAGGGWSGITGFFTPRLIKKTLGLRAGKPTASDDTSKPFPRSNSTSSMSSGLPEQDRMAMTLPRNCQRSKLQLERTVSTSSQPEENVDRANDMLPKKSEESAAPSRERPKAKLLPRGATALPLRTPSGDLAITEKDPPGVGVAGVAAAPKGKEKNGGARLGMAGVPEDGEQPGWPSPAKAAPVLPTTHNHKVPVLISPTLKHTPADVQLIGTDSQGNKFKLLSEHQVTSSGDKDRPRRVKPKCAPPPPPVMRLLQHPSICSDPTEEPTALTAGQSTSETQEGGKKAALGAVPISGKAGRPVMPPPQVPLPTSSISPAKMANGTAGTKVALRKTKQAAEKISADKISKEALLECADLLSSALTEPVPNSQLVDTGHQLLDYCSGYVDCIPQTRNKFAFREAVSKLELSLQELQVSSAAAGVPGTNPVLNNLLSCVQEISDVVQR
Protein kinase C beta type (Homo sapiens), sequence (P05771 2-671 limits assumed): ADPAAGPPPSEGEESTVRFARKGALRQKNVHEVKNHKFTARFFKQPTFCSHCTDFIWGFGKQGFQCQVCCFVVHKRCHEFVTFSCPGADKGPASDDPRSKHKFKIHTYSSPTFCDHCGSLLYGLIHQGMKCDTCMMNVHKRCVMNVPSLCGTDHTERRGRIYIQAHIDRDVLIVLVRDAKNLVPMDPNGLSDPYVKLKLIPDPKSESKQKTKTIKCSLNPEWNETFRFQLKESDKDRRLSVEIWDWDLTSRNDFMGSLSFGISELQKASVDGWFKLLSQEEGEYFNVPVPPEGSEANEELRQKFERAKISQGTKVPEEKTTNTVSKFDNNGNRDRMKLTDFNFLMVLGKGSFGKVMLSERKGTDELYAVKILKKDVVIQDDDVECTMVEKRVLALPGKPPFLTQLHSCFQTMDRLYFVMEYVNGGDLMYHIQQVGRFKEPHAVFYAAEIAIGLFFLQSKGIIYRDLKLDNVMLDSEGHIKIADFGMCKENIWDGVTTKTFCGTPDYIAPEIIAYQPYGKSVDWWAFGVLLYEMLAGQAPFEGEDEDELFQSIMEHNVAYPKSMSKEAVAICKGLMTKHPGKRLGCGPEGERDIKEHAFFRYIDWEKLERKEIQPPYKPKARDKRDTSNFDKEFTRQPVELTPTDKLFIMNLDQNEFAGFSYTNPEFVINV
Protein kinase C eta type (Homo sapiens), sequence (P24723 whole entry): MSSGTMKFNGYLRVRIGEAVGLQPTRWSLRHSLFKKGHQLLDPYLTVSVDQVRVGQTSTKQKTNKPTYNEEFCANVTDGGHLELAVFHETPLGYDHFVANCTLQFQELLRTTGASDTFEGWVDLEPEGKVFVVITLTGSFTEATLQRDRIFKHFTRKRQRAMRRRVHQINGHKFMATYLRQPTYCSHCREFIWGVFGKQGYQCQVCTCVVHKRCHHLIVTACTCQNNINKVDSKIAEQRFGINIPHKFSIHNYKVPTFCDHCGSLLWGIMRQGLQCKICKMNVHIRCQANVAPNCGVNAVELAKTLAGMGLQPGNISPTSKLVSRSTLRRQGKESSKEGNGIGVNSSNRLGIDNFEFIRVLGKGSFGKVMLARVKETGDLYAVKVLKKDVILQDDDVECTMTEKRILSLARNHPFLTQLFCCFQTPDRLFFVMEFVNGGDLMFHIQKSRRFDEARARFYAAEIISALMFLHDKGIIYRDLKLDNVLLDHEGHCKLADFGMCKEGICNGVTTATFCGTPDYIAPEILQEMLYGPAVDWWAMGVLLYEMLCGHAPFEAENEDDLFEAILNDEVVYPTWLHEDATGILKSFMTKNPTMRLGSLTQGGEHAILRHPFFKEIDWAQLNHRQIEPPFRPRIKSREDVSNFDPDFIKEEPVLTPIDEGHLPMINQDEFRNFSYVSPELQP

Usually inhibition stands for the share of the control response that was lost under treatment. Consider `CC(C)[C@H](NC(=O)c1cc(-c2cnn3cc(-c4ccc(OCCN5CCCCC5)cc4)cnc23)cs1)C(F)(F)F`, for which the results for the inhibition in assay [1] and in assay [3] were 0% and 42%, respectively. The fold change (FC) is 0.15 in assay [2] and 0 in assay [4].

For the molecule `O=C(N[C@@H](C1CC1)C(F)(F)F)c1cc(-c2cnn3cc(-c4ccc(F)cc4)cnc23)cs1`, the inhibition in assay [5] was found to be 3%.

On to `CNC(=O)c1ccccc1Oc1nc(Nc2cc(OC)c(OC)c(OC)c2)ncc1Br`, for which the results for the fold change (FC) in assay [6] and in assay [7] were 0.62 and 0.04, respectively. Moreover, the inhibition in assay [8] is 54%.
